Legend:
[1] = biological target: T1, Sodium channel protein type 5 subunit alpha (Homo sapiens, UniProt Q14524); assay: Binding affinity to inactivated state of human NaV1.5 channel by whole-cell patch clamp assay; details: read-out: K
[2] = test system: Rattus norvegicus; assay: Analgesic activity in rat spinal nerve ligation neuropathic pain model assessed as reversal of allodynia at 10 mg/kg, po measured at 8 hrs relative to control; type: functional
Method in brief: (§1)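 Rat spinal nerve ligation model. Seven days after surgery, rats received a single oral dose (3, 10 or 30 mg/kg) of test agent or vehicle. Tactile allodynia was scored at 2, 4, 8 and 24 h post-dose with calibrated von Frey filaments using an up-down paradigm. Threshold is the force giving a 50% withdrawal rate. %MPE = (post-compound − post-SNL)/(pre-SNL − post-SNL) × 100, where 100% is full reversal.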

[3] = test system: Rattus norvegicus; assay: Analgesic activity in rat spinal nerve ligation neuropathic pain model assessed as reversal of allodynia at 3 mg/kg, po measured at 8 hrs relative to control; type: functional; method in brief: as §1
[4] = test system: Rattus norvegicus; assay: Analgesic activity in rat spinal nerve ligation neuropathic pain model assessed as reversal of allodynia at 3 mg/kg, po measured at 4 hrs relative to control; type: functional; method in brief: as §1
[5] = biological target: T2, Prostaglandin E2 receptor EP1 subtype (Homo sapiens) (UniProt P34995); assay: Binding affinity to prostaglandin receptor EP1 (unknown origin) at 25 uM relative to control
T2 sequence (whole entry): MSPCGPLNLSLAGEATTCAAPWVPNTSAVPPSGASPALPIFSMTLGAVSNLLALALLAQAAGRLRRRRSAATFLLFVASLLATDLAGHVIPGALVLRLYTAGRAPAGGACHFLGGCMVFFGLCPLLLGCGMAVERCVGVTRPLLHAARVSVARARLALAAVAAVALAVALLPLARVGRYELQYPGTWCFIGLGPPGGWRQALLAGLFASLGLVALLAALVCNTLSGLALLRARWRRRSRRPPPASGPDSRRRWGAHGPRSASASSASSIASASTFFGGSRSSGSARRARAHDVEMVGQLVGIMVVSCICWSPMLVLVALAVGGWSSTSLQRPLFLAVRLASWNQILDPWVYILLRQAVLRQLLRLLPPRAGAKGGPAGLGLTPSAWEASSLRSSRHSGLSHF

[6] = biological target: hERG (KCNH2) (Homo sapiens, UniProt Q12809); assay: Displacement of [35S]-MK0499 from human ERG expressed in HEK293 cell membranes at 10 uM after 2 hrs by liquid scintillation counting analysis relative to control; details: membranes of HEK293 cells that express human ERG, probe [35S]-MK0499
Method in brief: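 hERG binding assay measuring displacement of 35S-labelled MK-0499, a known hERG blocker.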

[7] = biological target: Mu-type opioid receptor (Homo sapiens) (UniProt P35372); assay: Binding affinity to mu opioid receptor (unknown origin) at 25 uM relative to control
Chain of Mu-type opioid receptor (Homo sapiens) (P35372 whole entry): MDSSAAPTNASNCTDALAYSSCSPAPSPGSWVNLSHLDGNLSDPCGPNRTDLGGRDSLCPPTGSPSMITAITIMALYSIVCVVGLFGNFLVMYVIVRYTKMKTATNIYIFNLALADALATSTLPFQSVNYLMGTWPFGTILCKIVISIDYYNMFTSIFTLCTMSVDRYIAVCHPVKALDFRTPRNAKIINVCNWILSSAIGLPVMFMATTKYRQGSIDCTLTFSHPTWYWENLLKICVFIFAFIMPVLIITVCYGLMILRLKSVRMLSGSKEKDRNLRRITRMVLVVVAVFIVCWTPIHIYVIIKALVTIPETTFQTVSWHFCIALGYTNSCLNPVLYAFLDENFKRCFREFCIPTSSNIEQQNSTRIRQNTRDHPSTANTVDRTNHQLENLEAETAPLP

[8] = test system: Rattus norvegicus; assay: Dose normalized AUC in Sprague-Dawley rat at 3 mg/kg, po; type: ADME, organism-based; set-up: dose 3 mg/kg, route oral; details: in vivo
Method in brief: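 Fasted male Sprague–Dawley rats (n = 3 per route) were dosed with 1.5 mg/mL solutions in PEG300/water or DMSO/PEG300/water, either 1.0 mg/kg iv via femoral-vein cannula or 3.0 mg/kg by oral gavage. Blood was sampled at 5 min (iv only), 15 and 30 min, and 1, 2, 4, 6 and 8 h. Plasma levels were measured by LC–MS/MS after acetonitrile protein precipitation.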

[9] = test system: Rattus norvegicus; assay: Analgesic activity in rat spinal nerve ligation neuropathic pain model assessed as reversal of allodynia at 30 mg/kg, po measured at 8 hrs relative to control; type: functional; method in brief: as §1
[10] = test system: Rattus norvegicus; assay: Analgesic activity in rat spinal nerve ligation neuropathic pain model assessed as reversal of allodynia at 3 mg/kg, po measured at 2 hrs relative to control; type: functional; method in brief: as §1
[11] = biological target: Delta-type opioid receptor (Homo sapiens) (UniProt P41143); assay: Binding affinity to delta opioid receptor (unknown origin) at 25 uM relative to control
Chain of Delta-type opioid receptor (Homo sapiens) (P41143 whole entry): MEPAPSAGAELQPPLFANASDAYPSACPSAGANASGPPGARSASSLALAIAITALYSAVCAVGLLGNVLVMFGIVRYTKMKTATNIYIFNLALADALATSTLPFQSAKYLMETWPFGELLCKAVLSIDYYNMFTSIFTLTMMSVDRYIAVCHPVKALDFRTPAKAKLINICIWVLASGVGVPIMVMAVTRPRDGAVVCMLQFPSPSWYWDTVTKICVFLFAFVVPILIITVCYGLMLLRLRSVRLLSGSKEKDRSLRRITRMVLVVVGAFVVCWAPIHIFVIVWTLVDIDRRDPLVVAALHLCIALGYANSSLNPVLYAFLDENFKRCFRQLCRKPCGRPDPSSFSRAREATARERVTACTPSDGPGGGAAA

[12] = biological target: Cannabinoid receptor 2 (Homo sapiens) (UniProt P34972); assay: Binding affinity to CB2 receptor (unknown origin) at 25 uM relative to control
[13] = biological target: Sodium channel protein type 8 subunit alpha (Homo sapiens) (UniProt Q9UQD0); assay: Binding affinity to inactivated state of NaV1.6 channel (unknown origin) by whole-cell patch clamp assay
Method in brief: (§2)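 Manual whole-cell voltage clamp measuring block of resting and inactivated channel states at room temperature. Data acquired at 50 kHz, filtered at 10 kHz. Bath: 40 mM NaCl, 120 mM NMDG-Cl, 1 mM KCl, 2.7 mM CaCl2, 0.5 mM MgCl2, 10 mM NMDG-HEPES, pH 7.4.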

[14] = test system: Rattus norvegicus; assay: Analgesic activity in rat spinal nerve ligation neuropathic pain model assessed as reversal of allodynia at 30 mg/kg, po measured at 24 hrs relative to control; type: functional; method in brief: as §1
[15] = biological target: Sodium channel protein type 10 subunit alpha (Homo sapiens) (UniProt Q9Y5Y9); assay: Binding affinity to inactivated state of NaV1.8 channel (unknown origin) by whole-cell patch clamp assay; method in brief: as §2
[16] = test system: Rattus norvegicus; assay: Analgesic activity in po dosed rat spinal nerve ligation neuropathic pain model assessed as reversal of allodynia measured at 2 to 4 hrs; type: functional; method in brief: as §1
[17] = biological target: T3, Sodium channel protein type 9 subunit alpha (Homo sapiens, UniProt Q15858); assay: Binding affinity to resting state of human NaV1.7 channel by whole-cell patch clamp assay; method in brief: as §2
Target sequence in this assay (Q15858 whole entry, looked up): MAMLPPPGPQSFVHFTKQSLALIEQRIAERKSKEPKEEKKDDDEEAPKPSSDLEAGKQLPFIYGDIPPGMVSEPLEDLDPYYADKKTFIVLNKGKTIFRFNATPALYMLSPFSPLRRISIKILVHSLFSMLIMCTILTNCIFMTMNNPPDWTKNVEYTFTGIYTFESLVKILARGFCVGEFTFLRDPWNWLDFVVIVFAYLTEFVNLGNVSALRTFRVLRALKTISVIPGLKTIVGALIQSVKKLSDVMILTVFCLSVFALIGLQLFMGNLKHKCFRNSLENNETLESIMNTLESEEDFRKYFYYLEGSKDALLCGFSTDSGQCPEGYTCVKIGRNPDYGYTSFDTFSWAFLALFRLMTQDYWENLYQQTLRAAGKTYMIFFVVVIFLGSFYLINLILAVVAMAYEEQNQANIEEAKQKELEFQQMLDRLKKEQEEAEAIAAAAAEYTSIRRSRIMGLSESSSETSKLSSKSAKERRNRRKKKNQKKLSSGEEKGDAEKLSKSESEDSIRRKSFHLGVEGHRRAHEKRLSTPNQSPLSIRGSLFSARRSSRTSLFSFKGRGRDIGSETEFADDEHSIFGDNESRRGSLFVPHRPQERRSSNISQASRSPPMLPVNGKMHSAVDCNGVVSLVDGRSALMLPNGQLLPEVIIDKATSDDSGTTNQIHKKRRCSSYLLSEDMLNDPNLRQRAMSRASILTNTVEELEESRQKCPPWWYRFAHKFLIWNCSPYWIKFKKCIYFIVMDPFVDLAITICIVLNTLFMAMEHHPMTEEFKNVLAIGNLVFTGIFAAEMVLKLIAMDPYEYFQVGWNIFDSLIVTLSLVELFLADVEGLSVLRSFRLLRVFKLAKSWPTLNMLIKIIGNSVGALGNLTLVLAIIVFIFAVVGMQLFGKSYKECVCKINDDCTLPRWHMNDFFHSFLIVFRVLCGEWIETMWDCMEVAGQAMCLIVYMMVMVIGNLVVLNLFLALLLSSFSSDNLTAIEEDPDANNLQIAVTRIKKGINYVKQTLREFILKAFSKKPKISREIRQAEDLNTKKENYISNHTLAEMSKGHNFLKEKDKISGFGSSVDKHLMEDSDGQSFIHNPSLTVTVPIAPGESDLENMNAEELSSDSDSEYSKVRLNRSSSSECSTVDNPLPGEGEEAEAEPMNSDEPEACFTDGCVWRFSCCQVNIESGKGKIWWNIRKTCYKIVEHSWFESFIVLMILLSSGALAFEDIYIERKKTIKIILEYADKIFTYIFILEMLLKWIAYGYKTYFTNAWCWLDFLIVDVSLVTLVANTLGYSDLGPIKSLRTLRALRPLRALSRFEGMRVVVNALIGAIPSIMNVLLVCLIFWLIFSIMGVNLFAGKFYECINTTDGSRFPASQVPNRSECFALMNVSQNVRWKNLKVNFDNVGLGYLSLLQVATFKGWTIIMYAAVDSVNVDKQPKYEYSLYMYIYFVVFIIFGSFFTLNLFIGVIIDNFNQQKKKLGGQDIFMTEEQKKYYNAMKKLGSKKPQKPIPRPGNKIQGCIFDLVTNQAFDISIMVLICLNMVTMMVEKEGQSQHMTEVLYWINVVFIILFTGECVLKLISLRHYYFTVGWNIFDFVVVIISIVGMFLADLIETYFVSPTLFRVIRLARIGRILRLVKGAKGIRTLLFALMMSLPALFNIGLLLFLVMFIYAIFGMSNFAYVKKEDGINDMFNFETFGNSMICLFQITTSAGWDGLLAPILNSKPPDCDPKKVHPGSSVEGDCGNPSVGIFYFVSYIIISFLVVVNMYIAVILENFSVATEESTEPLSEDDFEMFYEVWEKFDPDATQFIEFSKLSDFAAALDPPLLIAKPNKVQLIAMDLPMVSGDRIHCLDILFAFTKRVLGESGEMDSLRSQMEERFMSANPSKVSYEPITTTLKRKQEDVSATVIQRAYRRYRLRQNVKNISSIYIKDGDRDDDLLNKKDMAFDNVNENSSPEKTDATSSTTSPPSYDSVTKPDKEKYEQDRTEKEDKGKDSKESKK

[18] = biological target: T4, B1 bradykinin receptor (Homo sapiens) (UniProt P46663); assay: Binding affinity to BK1 receptor (unknown origin) at 25 uM relative to control
T4 sequence (whole entry): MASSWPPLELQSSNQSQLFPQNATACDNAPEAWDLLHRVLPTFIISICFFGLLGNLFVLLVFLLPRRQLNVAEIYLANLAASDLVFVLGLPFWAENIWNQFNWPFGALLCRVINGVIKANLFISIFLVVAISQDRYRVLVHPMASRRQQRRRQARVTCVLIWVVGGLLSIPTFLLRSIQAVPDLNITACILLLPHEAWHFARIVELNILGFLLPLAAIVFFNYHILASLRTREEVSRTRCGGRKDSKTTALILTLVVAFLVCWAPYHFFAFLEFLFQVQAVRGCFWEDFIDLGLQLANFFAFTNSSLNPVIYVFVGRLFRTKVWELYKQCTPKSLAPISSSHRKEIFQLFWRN

[19] = biological target: T3, Sodium channel protein type 9 subunit alpha; assay: Inhibition of human NaV1.7 channel expressed in HEK293 cells by FRET assay; type: cell-based
Method in brief: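 HEK293 cells stably expressing human Nav1.7. Channel block was read in a functional membrane-potential assay based on FRET between two membrane-associated dyes; IC50 determined.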
Target sequence in this assay (Q15858 whole entry): as the sequence (Q15858 whole entry, looked up) above

[20] = biological target: T3, Sodium channel protein type 9 subunit alpha; assay: Binding affinity to inactivated state of human NaV1.7 channel by whole-cell patch clamp assay; method in brief: as §2
Target sequence in this assay (Q15858 whole entry, looked up): as the sequence (Q15858 whole entry, looked up) above

[21] = biological target: T1, Sodium channel protein type 5 subunit alpha; assay: Binding affinity to resting state of human NaV1.5 channel by whole-cell patch clamp assay; details: read-out: K
[22] = biological target: Prostaglandin G/H synthase 1 (Homo sapiens) (UniProt P23219); assay: Binding affinity to COX1 (unknown origin) at 25 uM relative to control

T1 sequence (Q14524 whole entry): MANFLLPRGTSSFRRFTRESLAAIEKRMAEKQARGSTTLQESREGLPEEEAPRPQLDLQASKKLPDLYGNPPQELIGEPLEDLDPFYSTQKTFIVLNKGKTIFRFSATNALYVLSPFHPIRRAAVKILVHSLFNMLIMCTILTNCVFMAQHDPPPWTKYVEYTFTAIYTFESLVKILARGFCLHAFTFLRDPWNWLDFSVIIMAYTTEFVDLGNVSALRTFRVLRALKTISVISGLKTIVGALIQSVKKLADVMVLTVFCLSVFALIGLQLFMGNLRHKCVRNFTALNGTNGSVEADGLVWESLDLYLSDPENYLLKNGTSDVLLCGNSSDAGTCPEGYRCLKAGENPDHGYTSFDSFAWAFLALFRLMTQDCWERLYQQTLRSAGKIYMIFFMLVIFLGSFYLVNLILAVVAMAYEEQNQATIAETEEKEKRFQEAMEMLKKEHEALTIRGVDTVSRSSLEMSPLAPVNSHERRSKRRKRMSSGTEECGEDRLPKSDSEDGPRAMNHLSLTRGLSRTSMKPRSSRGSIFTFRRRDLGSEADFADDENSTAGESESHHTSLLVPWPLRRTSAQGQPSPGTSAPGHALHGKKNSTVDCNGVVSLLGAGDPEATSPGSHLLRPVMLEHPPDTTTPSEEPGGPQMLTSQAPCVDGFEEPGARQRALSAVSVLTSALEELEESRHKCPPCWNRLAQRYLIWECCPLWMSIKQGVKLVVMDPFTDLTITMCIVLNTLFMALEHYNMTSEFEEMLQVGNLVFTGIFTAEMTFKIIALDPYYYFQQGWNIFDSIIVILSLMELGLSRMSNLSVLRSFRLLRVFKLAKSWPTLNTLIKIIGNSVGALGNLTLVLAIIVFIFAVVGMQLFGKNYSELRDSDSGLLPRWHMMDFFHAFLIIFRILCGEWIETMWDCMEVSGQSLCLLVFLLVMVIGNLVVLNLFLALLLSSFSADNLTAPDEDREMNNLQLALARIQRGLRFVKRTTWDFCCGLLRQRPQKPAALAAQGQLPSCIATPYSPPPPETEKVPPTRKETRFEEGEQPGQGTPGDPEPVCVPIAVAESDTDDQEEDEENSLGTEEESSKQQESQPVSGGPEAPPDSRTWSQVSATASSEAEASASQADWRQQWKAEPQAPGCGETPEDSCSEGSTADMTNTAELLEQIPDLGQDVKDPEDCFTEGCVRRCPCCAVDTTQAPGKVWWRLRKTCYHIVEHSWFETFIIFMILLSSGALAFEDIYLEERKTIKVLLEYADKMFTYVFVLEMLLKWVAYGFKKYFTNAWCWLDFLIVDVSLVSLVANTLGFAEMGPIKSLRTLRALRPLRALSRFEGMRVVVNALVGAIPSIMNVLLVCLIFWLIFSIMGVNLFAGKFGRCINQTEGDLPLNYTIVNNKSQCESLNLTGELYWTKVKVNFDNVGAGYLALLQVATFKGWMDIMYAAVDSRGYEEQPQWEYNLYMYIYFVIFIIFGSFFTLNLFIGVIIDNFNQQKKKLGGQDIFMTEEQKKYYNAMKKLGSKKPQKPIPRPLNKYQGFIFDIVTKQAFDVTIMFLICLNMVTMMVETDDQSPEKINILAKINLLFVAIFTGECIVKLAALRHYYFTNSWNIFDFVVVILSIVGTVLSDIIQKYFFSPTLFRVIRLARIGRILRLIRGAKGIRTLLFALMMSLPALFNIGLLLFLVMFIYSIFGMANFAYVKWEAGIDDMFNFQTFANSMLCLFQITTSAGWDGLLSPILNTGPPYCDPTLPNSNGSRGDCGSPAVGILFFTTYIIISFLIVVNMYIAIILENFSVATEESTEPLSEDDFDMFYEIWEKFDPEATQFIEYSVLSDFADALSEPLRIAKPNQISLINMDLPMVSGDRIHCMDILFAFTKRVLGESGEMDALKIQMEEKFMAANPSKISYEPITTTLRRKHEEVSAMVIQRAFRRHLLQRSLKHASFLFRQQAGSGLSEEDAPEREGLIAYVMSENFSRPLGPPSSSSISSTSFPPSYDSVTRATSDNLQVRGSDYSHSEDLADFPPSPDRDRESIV

**Q.** With O=C(N[C@H](Cc1ccccc1F)C(=O)N[C@@H]1CCc2c(F)c(F)cc(F)c2N(C2CC2)C1=O)C1CC1C(F)(F)F (some centres not stated) as the compound, how does the Kd [1] read?
**A.** 2380 nM

**Q.** What about the Activity [2] of the same compound?
**A.** 20%

**Q.** What about the Activity [3] of the same compound?
**A.** 7%

**Q.** What about the Activity [4] of the same compound?
**A.** 18%

**Q.** And the Activity [5]?
**A.** < 50%

**Q.** And the inhibition at 2 h, 10 µM [6]?
**A.** 26%

**Q.** And the Activity [7]?
**A.** < 50%

**Q.** What about the AUC/dose [8] of the same compound?
**A.** 0.72 µM·h/mg/kg

**Q.** What about the Activity [9] of the same compound?
**A.** 28%

**Q.** What about the Activity [10] of the same compound?
**A.** 15%

**Q.** And the Activity [11]?
**A.** < 50%

**Q.** And the Activity [12]?
**A.** < 50%

**Q.** And the K [13]?
**A.** 3.88 µM

**Q.** And the Activity [14]?
**A.** 10%

**Q.** And the K [15]?
**A.** 3.02 µM

**Q.** What about the ED50 [16] of the same compound?
**A.** 15 mg/kg

**Q.** What about the K [17] of the same compound?
**A.** 24 µM

**Q.** What about the Activity [18] of the same compound?
**A.** < 50%

**Q.** What about the IC50 [19] of the same compound?
**A.** 117 nM

**Q.** And the K [20]?
**A.** 0.44 µM

**Q.** And the Kd [21]?
**A.** > 10000 nM

**Q.** What about the Activity [22] of the same compound?
**A.** < 50%

Source: ChEMBL document CHEMBL2390921, “A novel benzazepinone sodium channel blocker with oral efficacy in a rat model of neuropathic pain” (Bioorg Med Chem Lett, 2013)
